The results in this text go back to ChEMBL document CHEMBL1134335, “Structure-activity relationships of pyridoxal phosphate derivatives as potent and selective antagonists of P2X1 receptors” (J Med Chem, 2001).

Experiment [1] has as its target T1, P2Y purinoceptor 1 (Meleagris gallopavo, UniProt P49652). Nature of the experiment: Inhibition of 10 nM 2-MeS-ADP-stimulated phospholipase C in turkey erythrocyte membrane. It counts as functional, cell membranes. The method, boiled down:
(§1)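 Turkey erythrocytes labelled 18-24 h at 37 °C with 2-[³H]myo-inositol in inositol-free DMEM, then lysed hypotonically (5 mM sodium phosphate pH 7.4, 5 mM MgCl₂, 1 mM EGTA) to make ghosts. Ghosts were incubated 5 min at 30 °C in pH 7.0 Hepes/KCl buffer with 1 µM GTPγS and 10 nM 2-MeSADP. Total [³H]inositol phosphates were measured by anion-exchange chromatography; 3-8 independent determinations.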

The next experiment concerns the target T2, P2X purinoceptor 3 (Rattus norvegicus, UniProt P49654).
T2 sequence (P49654 whole entry): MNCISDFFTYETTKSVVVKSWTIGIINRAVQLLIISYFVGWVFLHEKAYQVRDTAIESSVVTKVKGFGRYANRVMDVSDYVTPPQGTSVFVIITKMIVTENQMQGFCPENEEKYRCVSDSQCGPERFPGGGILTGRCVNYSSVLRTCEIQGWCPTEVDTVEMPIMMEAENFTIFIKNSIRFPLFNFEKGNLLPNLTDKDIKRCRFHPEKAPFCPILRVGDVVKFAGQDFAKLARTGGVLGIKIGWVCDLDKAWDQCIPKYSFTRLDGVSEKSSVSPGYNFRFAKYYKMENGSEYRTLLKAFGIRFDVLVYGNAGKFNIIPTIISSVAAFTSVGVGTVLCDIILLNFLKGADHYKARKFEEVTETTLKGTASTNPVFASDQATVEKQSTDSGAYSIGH
Nature of the experiment: Inhibition of inward ion current elicited by ATP was determined at recombinant P2X3 receptor expressed in Xenopus oocytes. In kind it is functional, cell-based, Oocyte.

A further experiment deals with T3, P2X purinoceptor 1 (Rattus norvegicus, UniProt P47824).
T3 sequence (P47824 whole entry): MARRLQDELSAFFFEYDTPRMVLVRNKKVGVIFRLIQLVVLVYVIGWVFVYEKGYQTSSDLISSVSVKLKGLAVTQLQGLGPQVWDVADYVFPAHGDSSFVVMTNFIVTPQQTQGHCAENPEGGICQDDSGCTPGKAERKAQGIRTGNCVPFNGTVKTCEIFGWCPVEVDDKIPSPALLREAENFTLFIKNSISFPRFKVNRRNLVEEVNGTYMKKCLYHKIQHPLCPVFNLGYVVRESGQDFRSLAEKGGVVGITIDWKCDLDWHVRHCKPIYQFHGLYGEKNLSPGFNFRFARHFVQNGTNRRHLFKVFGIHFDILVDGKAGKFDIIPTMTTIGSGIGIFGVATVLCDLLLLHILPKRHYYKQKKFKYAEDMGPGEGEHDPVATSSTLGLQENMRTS
Nature of the experiment: Inhibition of inward ion current elicited by ATP at P2X1 receptor expressed in Xenopus oocytes. In kind it is functional, cell-based, Oocyte.

The next experiment addresses T4, P2X purinoceptor 2 (Rattus norvegicus, UniProt P49653).
T4 sequence (P49653 whole entry): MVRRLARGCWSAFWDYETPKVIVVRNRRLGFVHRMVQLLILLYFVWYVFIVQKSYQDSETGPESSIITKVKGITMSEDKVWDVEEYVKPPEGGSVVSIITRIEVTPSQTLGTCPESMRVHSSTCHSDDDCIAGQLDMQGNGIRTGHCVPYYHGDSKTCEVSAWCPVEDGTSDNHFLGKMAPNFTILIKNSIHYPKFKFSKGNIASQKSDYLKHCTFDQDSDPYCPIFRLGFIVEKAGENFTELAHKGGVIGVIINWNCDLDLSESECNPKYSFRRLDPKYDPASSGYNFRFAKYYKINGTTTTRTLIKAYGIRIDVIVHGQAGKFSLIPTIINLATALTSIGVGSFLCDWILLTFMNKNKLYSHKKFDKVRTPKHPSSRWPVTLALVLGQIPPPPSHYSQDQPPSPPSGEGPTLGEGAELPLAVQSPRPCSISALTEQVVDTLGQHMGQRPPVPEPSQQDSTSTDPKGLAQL
The experiment can be described thus: Inhibition of inward ion current elicited by ATP at P2X2 receptor expressed in Xenopus oocytes. It counts as functional, cell-based, Oocyte.

Experiment [2] deals with P2X purinoceptor 4 (Rattus norvegicus, UniProt P51577). Nature of the experiment: Inhibition of inward ion current elicited by ATP at rat P2X4 receptor (mutant type). It counts as functional.
For experiment [3], the target named is T5, P2X purinoceptor 6 (Rattus norvegicus, UniProt P51579). Nature of the experiment: Inhibition of inward ion current elicited by ATP at rat P2X6 receptor (mutant type). It counts as functional.
Target sequence in this assay (P51579 whole entry, looked up): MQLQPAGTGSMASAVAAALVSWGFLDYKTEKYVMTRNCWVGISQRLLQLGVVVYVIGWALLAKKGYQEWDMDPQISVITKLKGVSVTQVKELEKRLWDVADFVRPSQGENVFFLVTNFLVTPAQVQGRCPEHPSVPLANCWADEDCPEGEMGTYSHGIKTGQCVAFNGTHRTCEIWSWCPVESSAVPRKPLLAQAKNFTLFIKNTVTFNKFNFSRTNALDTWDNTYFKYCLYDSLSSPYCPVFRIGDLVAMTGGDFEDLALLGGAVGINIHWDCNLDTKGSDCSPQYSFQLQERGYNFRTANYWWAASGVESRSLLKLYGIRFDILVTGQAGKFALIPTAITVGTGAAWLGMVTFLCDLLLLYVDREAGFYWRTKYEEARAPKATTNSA
The target in experiment [4] is T1, P2Y purinoceptor 1. Nature of the experiment: Inhibition of 10 nM 2-MeS-ADP-stimulated phospholipase C in turkey erythrocyte membranes using [3H]inositol. In kind it is functional, cell membranes. The essentials:
as §1

The target in experiment [5] is T6, P2X purinoceptor 4 (Rattus norvegicus, UniProt P51577).
T6 sequence (P51577 whole entry): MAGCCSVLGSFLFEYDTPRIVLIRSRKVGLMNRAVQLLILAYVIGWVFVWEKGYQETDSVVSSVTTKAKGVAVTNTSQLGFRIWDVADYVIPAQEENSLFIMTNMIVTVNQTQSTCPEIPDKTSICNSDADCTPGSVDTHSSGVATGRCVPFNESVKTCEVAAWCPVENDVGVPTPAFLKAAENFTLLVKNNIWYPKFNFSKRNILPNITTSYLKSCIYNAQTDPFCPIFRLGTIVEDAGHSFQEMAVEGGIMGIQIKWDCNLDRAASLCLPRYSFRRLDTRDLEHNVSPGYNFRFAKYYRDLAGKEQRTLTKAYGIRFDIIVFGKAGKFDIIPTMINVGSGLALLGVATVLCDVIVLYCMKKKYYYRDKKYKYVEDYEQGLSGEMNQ
Nature of the experiment: Inhibition of inward ion current elicited by ATP at rat P2X4 receptor (wild type). In kind it is functional.

Experiment [6] has as its target T5, P2X purinoceptor 6. Nature of the experiment: Inhibition of inward ion current elicited by ATP at rat P2X6 receptor (wild type). It counts as functional.
Target sequence in this assay (P51579 whole entry): as the sequence (P51579 whole entry, looked up) above

Each structure is given as a SMILES string. Where only a bound is given, the exact number is not on record here.

T1 sequence (P49652 whole entry): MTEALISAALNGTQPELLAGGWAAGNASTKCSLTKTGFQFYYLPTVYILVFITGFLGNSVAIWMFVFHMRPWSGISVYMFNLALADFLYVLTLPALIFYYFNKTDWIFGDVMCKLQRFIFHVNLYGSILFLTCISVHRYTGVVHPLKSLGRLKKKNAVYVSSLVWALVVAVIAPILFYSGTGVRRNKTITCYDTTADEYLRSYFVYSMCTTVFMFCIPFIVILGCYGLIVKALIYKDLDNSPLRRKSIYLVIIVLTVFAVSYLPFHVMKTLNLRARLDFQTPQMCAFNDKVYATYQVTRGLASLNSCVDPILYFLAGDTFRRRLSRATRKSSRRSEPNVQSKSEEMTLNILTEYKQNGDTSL

In the case of `Cc1nc(/N=N/c2ccccc2)c(COP(=O)(O)O)c(C=O)c1O`, the IC50 (commonly the midpoint of a concentration-inhibition curve) on P2Y purinoceptor 1 [1] is 54 µM; on P2X purinoceptor 3 it was 0.48 µM; on P2X purinoceptor 1, 0.042 µM; on P2X purinoceptor 2 it was 1.2 µM.
On to `Cc1nc(/N=N/c2ccc(S(=O)(=O)O)cc2S(=O)(=O)O)c(COP(=O)(O)O)c(C=O)c1O`, for which the 50% inhibitory concentration (IC50) against P2X purinoceptor 4 [2] was 2.6 µM; against P2X purinoceptor 6 [3] it was 2 µM; on P2Y purinoceptor 1 [4], 16.6 µM; at P2X purinoceptor 3, 0.24 µM; against P2X purinoceptor 1, 0.099 µM; against P2X purinoceptor 4 [5], over 500 µM. Moreover, the results for the IC50 at P2X purinoceptor 2 and on P2X purinoceptor 6 [6] were 1.6 µM and over 500 µM, respectively.
